Measured values published in ChEMBL document CHEMBL5046302, “Identification and Evaluation of Brominated Carbazoles as a Novel Antibiotic Adjuvant Scaffold in MRSA” (2022).
In brackets after ≈: the same amount, converted by molar mass.

What was measured:
Format in all cases: functional
Staphylococcus aureus [1] = assay: Antibacterial activity against methicillin-resistant Staphylococcus aureus ATCC 43300 assessed as inhibition of bacterial growth after 18 hrs by CLSI protocol based broth microdilution assay
Outline: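 Broth microdilution MIC of carbazole alone vs MRSA ATCC 43300, tested up to 200 μM.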

Staphylococcus aureus [2] = assay: Potentiation of oxacillin induced antibacterial activity against methicillin-resistant Staphylococcus aureus ATCC 43300 assessed as oxacillin MIC at 50 uM after 18 hrs by CLSI protocol based broth microdilution assay
Staphylococcus aureus [3] = assay: Potentiation of oxacillin induced antibacterial activity against methicillin-resistant Staphylococcus aureus ATCC 43300 assessed as fold change in oxacillin MIC at 50 uM after 18 hrs by CLSI protocol based broth microdilution assay
Staphylococcus aureus [4] = assay: Potentiation of ampicillin induced antibacterial activity against methicillin-resistant Staphylococcus aureus ATCC 43300 assessed as ampicillin MIC at 50 uM after 18 hrs by CLSI protocol based broth microdilution assay
Staphylococcus aureus [5] = assay: Potentiation of methicillin induced antibacterial activity against methicillin-resistant Staphylococcus aureus ATCC 43300 assessed as methicillin MIC at 50 uM after 18 hrs by CLSI protocol based broth microdilution assay
Staphylococcus aureus [6] = assay: Potentiation of ceftazidime induced antibacterial activity against methicillin-resistant Staphylococcus aureus ATCC 43300 assessed as ceftazidime MIC at 50 uM after 18 hrs by CLSI protocol based broth microdilution assay
Staphylococcus aureus [7] = assay: Potentiation of cefoxitin induced antibacterial activity against methicillin-resistant Staphylococcus aureus ATCC 43300 assessed as cefoxitin MIC at 50 uM after 18 hrs by CLSI protocol based broth microdilution assay
Staphylococcus aureus [8] = assay: Potentiation of ampicillin induced antibacterial activity against methicillin-resistant Staphylococcus aureus USA100 assessed as ampicillin MIC at 50 uM after 18 hrs by CLSI protocol based broth microdilution assay
Staphylococcus aureus [9] = assay: Potentiation of methicillin induced antibacterial activity against methicillin-resistant Staphylococcus aureus USA100 assessed as methicillin MIC at 50 uM after 18 hrs by CLSI protocol based broth microdilution assay
Staphylococcus aureus [10] = assay: Potentiation of ceftazidime induced antibacterial activity against methicillin-resistant Staphylococcus aureus USA100 assessed as ceftazidime MIC at 50 uM after 18 hrs by CLSI protocol based broth microdilution assay
Staphylococcus aureus [11] = assay: Potentiation of ampicillin induced antibacterial activity against methicillin-resistant Staphylococcus aureus USA300 assessed as ampicillin MIC at 50 uM after 18 hrs by CLSI protocol based broth microdilution assay
Staphylococcus aureus [12] = assay: Potentiation of ceftazidime induced antibacterial activity against methicillin-resistant Staphylococcus aureus USA300 assessed as ceftazidime MIC at 50 uM after 18 hrs by CLSI protocol based broth microdilution assay
Staphylococcus aureus [13] = assay: Potentiation of cefoxitin induced antibacterial activity against methicillin-resistant Staphylococcus aureus USA300 assessed as cefoxitin MIC at 50 uM after 18 hrs by CLSI protocol based broth microdilution assay
Staphylococcus aureus [14] = assay: Potentiation of ampicillin induced antibacterial activity against methicillin-resistant Staphylococcus aureus COL assessed as ampicillin MIC at 50 uM after 18 hrs by CLSI protocol based broth microdilution assay
Staphylococcus aureus [15] = assay: Potentiation of ceftazidime induced antibacterial activity against methicillin-resistant Staphylococcus aureus COL assessed as ceftazidime MIC at 50 uM after 18 hrs by CLSI protocol based broth microdilution assay
Staphylococcus aureus [16] = assay: Potentiation of cefoxitin induced antibacterial activity against methicillin-resistant Staphylococcus aureus COL assessed as cefoxitin MIC at 50 uM after 18 hrs by CLSI protocol based broth microdilution assay
Staphylococcus aureus [17] = assay: Potentiation of methicillin induced antibacterial activity against methicillin-resistant Staphylococcus aureus ATCC 43300 assessed as fold change in methicillin MIC at 50 uM after 18 hrs by CLSI protocol based broth microdilution assay
Staphylococcus aureus [18] = assay: Potentiation of ampicillin induced antibacterial activity against methicillin-resistant Staphylococcus aureus USA100 assessed as fold change in ampicillin MIC at 50 uM after 18 hrs by CLSI protocol based broth microdilution assay
Staphylococcus aureus [19] = assay: Potentiation of methicillin induced antibacterial activity against methicillin-resistant Staphylococcus aureus USA100 assessed as fold change in methicillin MIC at 50 uM after 18 hrs by CLSI protocol based broth microdilution assay
Staphylococcus aureus [20] = assay: Potentiation of ceftazidime induced antibacterial activity against methicillin-resistant Staphylococcus aureus USA100 assessed as fold change in ceftazidime MIC at 50 uM after 18 hrs by CLSI protocol based broth microdilution assay
Staphylococcus aureus [21] = assay: Potentiation of cefoxitin induced antibacterial activity against methicillin-resistant Staphylococcus aureus USA100 assessed as fold change in cefoxitin MIC at 50 uM after 18 hrs by CLSI protocol based broth microdilution assay
Staphylococcus aureus [22] = assay: Potentiation of ampicillin induced antibacterial activity against methicillin-resistant Staphylococcus aureus USA300 assessed as fold change in ampicillin MIC at 50 uM after 18 hrs by CLSI protocol based broth microdilution assay
Staphylococcus aureus [23] = assay: Potentiation of methicillin induced antibacterial activity against methicillin-resistant Staphylococcus aureus USA300 assessed as fold change in methicillin MIC at 50 uM after 18 hrs by CLSI protocol based broth microdilution assay
Staphylococcus aureus [24] = assay: Potentiation of cefoxitin induced antibacterial activity against methicillin-resistant Staphylococcus aureus USA300 assessed as fold change in cefoxitin MIC at 50 uM after 18 hrs by CLSI protocol based broth microdilution assay
Staphylococcus aureus [25] = assay: Potentiation of ampicillin induced antibacterial activity against methicillin-resistant Staphylococcus aureus COL assessed as fold change in ampicillin MIC at 50 uM after 18 hrs by CLSI protocol based broth microdilution assay
Staphylococcus aureus [26] = assay: Potentiation of methicillin induced antibacterial activity against methicillin-resistant Staphylococcus aureus COL assessed as fold change in methicillin MIC at 50 uM after 18 hrs by CLSI protocol based broth microdilution assay
Staphylococcus aureus [27] = assay: Potentiation of ceftazidime induced antibacterial activity against methicillin-resistant Staphylococcus aureus COL assessed as fold change in ceftazidime MIC at 50 uM after 18 hrs by CLSI protocol based broth microdilution assay
Staphylococcus aureus [28] = assay: Potentiation of cefoxitin induced antibacterial activity against methicillin-resistant Staphylococcus aureus COL assessed as fold change in cefoxitin MIC at 50 uM after 18 hrs by CLSI protocol based broth microdilution assay
Staphylococcus aureus [29] = assay: Potentiation of oxacillin induced antibacterial activity against methicillin-resistant Staphylococcus aureus COL assessed as fold change in oxacillin MIC at 50 uM after 18 hrs by CLSI protocol based broth microdilution assay
Staphylococcus aureus [30] = assay: Potentiation of oxacillin induced antibacterial activity against methicillin-resistant Staphylococcus aureus COL assessed as oxacillin MIC at 50 uM after 18 hrs by CLSI protocol based broth microdilution assay
Staphylococcus aureus [31] = assay: Potentiation of oxacillin induced antibacterial activity against methicillin-resistant Staphylococcus aureus USA300 assessed as fold change in oxacillin MIC at 50 uM after 18 hrs by CLSI protocol based broth microdilution assay
Staphylococcus aureus [32] = assay: Upregulation of pbp2 gene expression in methicillin-resistant Staphylococcus aureus ATCC 43300 assessed as fold change by RT-PCR method

SMILES	MIC (Staphylococcus aureus [1]) [µM]	MIC (Staphylococcus aureus [2]) [µg/mL]	fold change (FC) (Staphylococcus aureus [3])	MIC (Staphylococcus aureus [4]) [µg/mL]	MIC (Staphylococcus aureus [5]) [µg/mL]	MIC (Staphylococcus aureus [6]) [µg/mL]	MIC (Staphylococcus aureus [7]) [µg/mL]	MIC (Staphylococcus aureus [8]) [µg/mL]	MIC (Staphylococcus aureus [9]) [µg/mL]	MIC (Staphylococcus aureus [10]) [µg/mL]	MIC (Staphylococcus aureus [11]) [µg/mL]	MIC (Staphylococcus aureus [12]) [µg/mL]	MIC (Staphylococcus aureus [13]) [µg/mL]	MIC (Staphylococcus aureus [14]) [µg/mL]	MIC (Staphylococcus aureus [15]) [µg/mL]	MIC (Staphylococcus aureus [16]) [µg/mL]	fold change (FC) (Staphylococcus aureus [17])	fold change (FC) (Staphylococcus aureus [18])	fold change (FC) (Staphylococcus aureus [19])	fold change (FC) (Staphylococcus aureus [20])	further results
Brc1ccc2[nH]c3ccc(Br)cc3c2c1	> 200	8	4	16	2	128	32	32	32	256	8	256	64	8	1020	512	1	1	16	4	fold change (FC) (Staphylococcus aureus [21]): 2; fold change (FC) (Staphylococcus aureus [22]): 1; fold change (FC) (Staphylococcus aureus [23]): 4; fold change (FC) (Staphylococcus aureus [24]): 1; fold change (FC) (Staphylococcus aureus [25]): 2; fold change (FC) (Staphylococcus aureus [26]): 1; fold change (FC) (Staphylococcus aureus [27]): 1; fold change (FC) (Staphylococcus aureus [28]): 1; fold change (FC) (Staphylococcus aureus [29]): 4; MIC (Staphylococcus aureus [30]): 128 µg/mL; fold change (FC) (Staphylococcus aureus [31]): 2
Brc1cccc2c1[nH]c1ccccc12	> 200	4	8	4	4	64	16	8	8	256	8	256	16	16	1020	256	1	4	64	2	fold change (FC) (Staphylococcus aureus [21]): 16; fold change (FC) (Staphylococcus aureus [22]): 1; fold change (FC) (Staphylococcus aureus [23]): 4; fold change (FC) (Staphylococcus aureus [24]): 2; fold change (FC) (Staphylococcus aureus [25]): 2; fold change (FC) (Staphylococcus aureus [26]): 1; fold change (FC) (Staphylococcus aureus [27]): 1; fold change (FC) (Staphylococcus aureus [28]): 1; fold change (FC) (Staphylococcus aureus [29]): 1; MIC (Staphylococcus aureus [30]): 512 µg/mL; fold change (FC) (Staphylococcus aureus [31]): 4; fold change (FC) (Staphylococcus aureus [32]): 2
Brc1cccc2[nH]c3ccccc3c12	100 (≈ 24.6 µg/mL)																				fold change (FC) (Staphylococcus aureus [32]): 2
